Usually viability stands for a read-out of living cells in per cent, often relative to untreated cells. A word on the inhibition: it is the drop in the measured response relative to a control, in per cent.

SMILES strings stand for the structures. Unmarked numbers belong to inactive results. Records with an inconclusive call do not appear. The source made the active and inactive calls.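 The calls were made as follows, unless noted: active = inhibition over a set limit, the all-compound mean plus 3 SD, in both replicate runs; inconclusive = over that limit in just one replicate run; inactive = at or under that limit in both runs.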

This is an account of results in PubChem BioAssay.

Assay [1] can be described thus: OD615 S. cerevisiae growth inhibition, permissive medium, pilot counter-assay, permissive growth control for S. cerevisiae lifespan shortening project (AID 705;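 active = growth inhibition above 25% in both replicates, a cutoff set 3 SD above the mean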). The conditions noted are these: OD615, 24 h, at 10 µM, hits give high values. In outline: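 Material: engineered DeaD yeast; Compound: one dose 10 µM, DMSO 0.25% final; Detection: absorbance (optical density) at 615 nm; Buffer or medium: permissive raffinose/galactose medium; Timing: 24 h exposure, 30 °C.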

Assay [2] in a line: Restrictive medium S. cerevisiae growth inhibition, OD615, pilot screen of yeast lifespan reduction project, restrictive growth control (AID 706;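 active = growth inhibition above a set limit, 3 SD over mean compound inhibition, in both replicates, cut at about 43% in these data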;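 also: modified DeaD lifespan yeast strain shifted to restrictive glucose medium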). Conditions: OD615, 48 h, at 10 µM, hits give high values. The method in brief:
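Buffer or medium: restrictive glucose medium (CSMM-D); test system: modified S. cerevisiae; doses: single dose of 10 µM compound final, 0.25% DMSO; schedule: 48 h compound exposure at 30 °C; detection: absorbance (optical density) measured at 615 nm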

Assay [3] is described as follows: viability gain of MRP-1-high H69AR cells under doxorubicin, pilot screen, MRP-1 activator project, CellTiter-Glo, duplicate (AID 807;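 active = viability increase at or above a cutoff of the median across tested compounds plus 3 SD, cut at about 8.5% in these data, passing the limit was not always enough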;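 also: compound pretreatment 18-22 h then 72 h combined with doxorubicin; 0% = doxorubicin alone and 100% = vehicle without doxorubicin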). Conditions: H69AR viability with doxorubicin, CellTiter-Glo luminescence; at 10 µM; hits give high values. On the technique in general: Cellular ATP, detected with luciferase, serves as a proxy for viable cell number.
A short description of assay [4]: growth suppression of beta-catenin knockout HCT116, pilot screen, human colon tumor cells (AID 823;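 active = cell viability at or below a set limit in both duplicate runs, the limit being the all-compound median minus 4 SD, cut at about 23% in these data, passing the limit was not always enough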;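 also: 0% = wells killed by 20 µM Hyamine and 100% = untreated DMSO cell wells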). Conditions: CellTiter-Glo, 60 h, at 10 µM, hits give low values.
A short description of assay [5]: growth suppression of PTEN-deleted HCT116, pilot screen, cell-based, HCT116 clonal line, CellTiter-Glo (AID 824;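 active = viability at or below 27.92% in each of two runs, the all-compound median minus 4 SD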;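 also: 0% = 20 µM Hyamine control and 100% = vehicle cell control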). Conditions: 60 h, at 10 µM, hits give low values.
Assay [6] in a line: inhibitors of the yeast RAM network, pilot screen, dse1pr::URA3 reporter, 5-FOA selection (AID 869).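 Also: 0% = DMSO wells with no growth and 100% = 10 µM 1-NA-PP1 with full growth; RAM network block rescues cells from 5-FOA so hits raise OD615 growth.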 The conditions noted are these: S. cerevisiae dse1pr::URA3 5-FOA growth, OD615, 2 d; at 10 µM; hits give high values; strain carries analog-sensitive mutant Cbk1 kinase.
A short description of assay [7]: RAM signaling pathway blockade in yeast – S. cerevisiae, Pdr1DBD-CYC8 efflux-inhibited sensitized strain, primary screen (AID 1298;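 active = RAM network inhibition above 8.4% in each of two replicates, 3 SD over the compound average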;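 also: 0% = DMSO untreated cells without growth and 100% = 10 µM 1-NA-PP1 full growth; higher means more yeast growth rescued from 5-FOA killing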). Conditions: S. cerevisiae cbk1-as DSE1-URA3 strain, 5-FOA growth OD615, 2 d; at 50 µM; hits give high values.

In the case of `Cc1cc(C)nc(SCCn2c(N3CCC(C)CC3)nc3c2c(=O)n(C)c(=O)n3C)n1`, the values for the growth inhibition in assay [1] and in assay [2] were -3.83% and 0.625%, respectively. The viability increase in assay [3] is 1.09%. Also, the viability in assay [4] was 99.9%; in assay [5], 97.3%. In addition, the inhibition in assay [6] was 1.71%. In assay [7], the RAM network inhibition is 1.91%.
Regarding `C=CCSc1nnc2nc3c(nn12)c1cc(C)ccc1n3CC=C`, the growth inhibition in assay [1] is 10.7%; in assay [2], 51.1% (active). In addition, the viability increase in assay [3] is -3.51%. The viability in assay [4] was 88%; in assay [5], 82.6%. Also, in assay [6], the inhibition is 1.21%. Also, the RAM network inhibition in assay [7] was 3.23%.
For `CCOc1ccc2nc(N3CCC(C(=O)N4CCN(c5ccccn5)CC4)CC3)sc2c1`, the values for the growth inhibition in assay [1] and in assay [2] were -4.53% and -8.55%, respectively. The viability increase in assay [3] is -6.17%. The figures for the viability in assay [4] and in assay [5] were 50.9% and 55.7%, respectively. Besides, in assay [6], the inhibition is -0.605%. In addition, the RAM network inhibition in assay [7] was 2.36%.
With `COc1ccc(S(=O)(=O)Cc2ccc(C(=O)N3CCN(C4CCCCC4)CC3)o2)cc1`, the growth inhibition in assay [1] was 8.67%; in assay [2], 7.12%. In assay [3], the viability increase was -2.58%. The viability in assay [4] is 78.9%; in assay [5], 90%. Moreover, in assay [6], the inhibition is 0.75%. Besides, the RAM network inhibition in assay [7] was -1.9%.
For `CC1(C)CC(=O)C=C(NCCCNC2CCCCC2)C1`, the growth inhibition in assay [1] is -9.9%; in assay [2], -7.88%. Moreover, the viability increase in assay [3] was -2.17%. The viability in assay [4] was 96.5%; in assay [5], 93%. Further, the inhibition in assay [6] was 0.125%. Further, the RAM network inhibition in assay [7] was 1.72%.
For `Brc1cccc(-c2nc(-c3ccncc3)no2)c1`, the growth inhibition was -7.69% in assay [1] and 7.9% in assay [2]. The viability increase in assay [3] is -3.4%. For the same compound, the viability was 90.4% in assay [4] and 80% in assay [5]. The inhibition in assay [6] is -0.445%. For the same compound, the RAM network inhibition in assay [7] is 3.3%.
For the compound `CCn1c(C2CC(=O)N(c3ccc(C)c(C)c3)C2)nc2ccccc21` (stereo not drawn), the growth inhibition is -6.54% in assay [1] and 1.06% in assay [2]. In addition, in assay [3], the viability increase is -3.09%. The viability in assay [4] is 86.7%; in assay [5], 89.9%. Also, in assay [6], the inhibition is -0.35%. For the same compound, in assay [7], the RAM network inhibition was 0.57%.
As to `COc1ccc(Cn2c(=O)[nH]c3cc(C(=O)N4CCN(Cc5ccccc5)CC4)ccc3c2=O)cc1`, the growth inhibition is 1.4% in assay [1] and -4.04% in assay [2]. In addition, the viability increase in assay [3] was 1.49%. In addition, the viability in assay [4] was 36.3%; in assay [5], 49.7%. Moreover, the inhibition in assay [6] was 0.835%. Also, the RAM network inhibition in assay [7] was 1.57%.
In the case of `Cn1c2c(c(=O)n(C)c1=O)CN(Cc1ccco1)CN2`, the results for the growth inhibition in assay [1] and in assay [2] were -2% and 5.18%, respectively. In addition, the viability increase in assay [3] is -2.84%. In addition, the viability in assay [4] was 95.2%; in assay [5], 97.7%. Further, in assay [6], the inhibition is -0.115%. Further, the RAM network inhibition in assay [7] is -0.06%.
As to `CCN1CCN(CCCNC(=O)c2ccc3c(c2)NC(=O)c2ccccc2S3)CC1`, the growth inhibition in assay [1] was -15.9%; in assay [2], -14.5%. In addition, the viability increase in assay [3] is -2.37%. The viability in assay [4] was 90.6%; in assay [5] it was 95.4%. The inhibition in assay [6] is 0.905%. Also, the RAM network inhibition in assay [7] was 5.84%.
For `CCOCCCNC(=O)C(NC(=O)C1CCC(=O)N1)c1ccc(C)cc1` (stereo not drawn), the figures for the growth inhibition in assay [1] and in assay [2] were -2.92% and -1.24%, respectively. In addition, in assay [3], the viability increase was -0.58%. In addition, the viability in assay [4] is 109%; in assay [5] it was 98.8%. Moreover, the inhibition in assay [6] was 1.03%. Further, the RAM network inhibition in assay [7] is 5.24%.
Regarding `O=C(Cn1cc2c(n1)CCCC2)NCCCN1CCN(c2ccccc2F)CC1`, the growth inhibition is -16.9% in assay [1] and -6.56% in assay [2]. In addition, the viability increase in assay [3] is -3.08%. Moreover, the viability in assay [4] is 89.5%; in assay [5], 89%. For the same compound, the inhibition in assay [6] is 0.665%. The RAM network inhibition in assay [7] is 5.8%.
In the case of `Cc1sc2ncnc(SCC(=O)c3cccs3)c2c1C`, the growth inhibition in assay [1] is 6.02%; in assay [2] it was 10.6%. Further, in assay [3], the viability increase is -1.23%. Moreover, the viability in assay [4] was 100%; in assay [5] it was 94.3%. For the same compound, the inhibition in assay [6] is 0.73%. Moreover, the RAM network inhibition in assay [7] is 3.92%.
With `COCCOC(=O)C1=C(C)NC2=C(C(=O)CC(C)(C)C2)C1c1ccc2c(c1)OCO2` (stereo not drawn), the growth inhibition in assay [1] is -5.88%; in assay [2], -4.59%. Further, the viability increase in assay [3] is -1.42%. Moreover, the viability in assay [4] is 92.9%; in assay [5] it was 87.4%. The inhibition in assay [6] was 0.175%. Also, in assay [7], the RAM network inhibition was 2.6%.
Consider `CC(c1cccnc1)N(CCN(C)C)C(=O)Nc1ccc(Cl)c(Cl)c1` (stereo not drawn), for which the growth inhibition was -5.64% in assay [1] and -0.46% in assay [2]. Besides, the viability increase in assay [3] was -3.34%. For the same compound, the results for the viability in assay [4] and in assay [5] were 88.9% and 84.4%, respectively. In addition, in assay [6], the inhibition is 1.33%. In addition, the RAM network inhibition in assay [7] is 5.39%.
Consider `CCOC(=O)Cn1c(=O)oc2cc(S(=O)(=O)NC3CCCc4ccccc43)ccc21` (stereo not drawn), for which the results for the growth inhibition in assay [1] and in assay [2] were -9.8% and -15.4%, respectively. Besides, the viability increase in assay [3] was -0.67%. Also, the viability was 88.3% in assay [4] and 92.2% in assay [5]. Moreover, the inhibition in assay [6] is 4.13%. Besides, in assay [7], the RAM network inhibition is 3.75%.
With `CC1(C)CC(=O)C2=C(C1)N(c1ccc(F)cc1)C(=O)CC2c1cccnc1` (stereo not drawn), the growth inhibition in assay [1] is 0.065%; in assay [2], -2%. Further, the viability increase in assay [3] is -2.17%. For the same compound, the viability in assay [4] is 95.9%; in assay [5], 100%. For the same compound, the inhibition in assay [6] is 2.41%. For the same compound, the RAM network inhibition in assay [7] was 5.94%.
As for `CNc1nc(-c2ccc(Cl)cc2)cs1`, the growth inhibition in assay [1] is -5.83%; in assay [2], -22.5%. For the same compound, the viability increase in assay [3] was 0.42%. Also, the viability was 92.1% in assay [4] and 87.8% in assay [5]. Besides, in assay [6], the inhibition is 0.94%. Further, the RAM network inhibition in assay [7] was 0.43%.
As to `Cc1cc(Cl)ccc1NC(=O)CSc1nnc(-c2ccncc2)n1Cc1ccco1`, the growth inhibition in assay [1] is 5.41%; in assay [2], 25%. Also, in assay [3], the viability increase was 0.37%. Besides, the viability in assay [4] is 92.5%; in assay [5], 93.9%. The inhibition in assay [6] was 1%. Further, in assay [7], the RAM network inhibition was 3.58%.
